A short description of experiment [1]: RPL19A-GFP modulators, yeast TOR pathway, confirmation, cell-based, S. cerevisiae, flow cytometry, cherry picks, mother/daughter gates (AID 2270;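 active = GFP response below 50% of the DMSO control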). The conditions noted are these: S. cerevisiae RPL19A-GFP strain, 3 h, at 10 µM, stronger effect = lower value, 100 = same GFP as DMSO wells. In general terms: A flow cytometer gives signals particle by particle.
Experiment [2] can be described thus: LAP4-GFP expression modulators in yeast, confirmation, cell-based, cherry picks, flow cytometry, mother/daughter gates (AID 2271;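 active = GFP response above 150% of the DMSO control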;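 note: ratio of sample to DMSO plate mean so 100% equals DMSO level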). The conditions noted are these: S. cerevisiae LAP4-GFP strain, 3 h, at 10 µM, stronger effect = higher value, 100 means same as DMSO control. In short, it runs like this:
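System: Alexa 633-stained baker's yeast GFP-fusion strain / Medium: synthetic complete (SC) yeast growth medium / Doses: compound at 10 µM, single point / Times: 3 h treatment at 30 °C with rotation / Detection: HT flow cytometry, GFP fluorescence channel / Benchmarks: DMSO-only negative wells, rapamycin 400 ng/mL positive wells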

Experiment [3] in a line: modulators of MEP2-GFP levels in yeast, confirmation, S. cerevisiae, flow cytometry GFP, cherry picks (AID 2272;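 active = GFP response above 150% of the DMSO control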;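 note: ratio of well signal to plate DMSO mean so 100% equals DMSO level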). The conditions noted are these: S. cerevisiae MEP2-GFP strain, 3 h, at 10 µM, stronger effect = higher value.
Experiment [4] in a line: AGP1-GFP expression modulators, hit retest, confirmation, cell-based, flow cytometry, S. cerevisiae, cherry picks (AID 2273).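 Note: median GFP channel fluorescence over the whole cell population gate.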 The conditions noted are these: S. cerevisiae AGP1-GFP strain, 3 h, at 10 µM.
The nature of experiment [5]: modulators of CIT2-GFP expression in yeast, confirmation, S. cerevisiae, GFP fusion, cherry picks, mother/daughter gates (AID 2274). To be noted: S. cerevisiae CIT2-GFP strain, flow cytometry, 3 h, at 10 µM, stronger effect = higher value.
Setting [6] is: measured here: daughter cell gate.
[7] abbreviates: measured here: mother cell gate.
The mark [8] stands for this setting: measured here: daughter cell gate response.
Where [9] appears, read: measured here: mother cell gate response.

Activity calls are given as the source filed them.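 Rule for the calls, unless noted: active = GFP response above 150% of the DMSO level; inconclusive = fewer than 70 events counted for a yeast strain; inactive = the rest.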

Turning to `O=C(OCn1ncc(Br)c(Br)c1=O)c1ccc(F)cc1`, the GFP response vs DMSO in experiment [1] is 99.7% (inactive); in experiment [1] (setting [6]), 99.8%; in experiment [1] (setting [7]), 94.8%; in experiment [3], 116% (inactive). Besides, the GFP response relative to DMSO is 210% (active) in experiment [2], 183% in experiment [2] (setting [8]) and 203% in experiment [2] (setting [9]). Also, the GFP response, % of DMSO is 106% (inactive) in experiment [4], 99.3% (inactive) in experiment [5], 108% in experiment [5] (setting [6]) and 92.1% in experiment [5] (setting [7]).

As to `Cc1cccc(NC(c2ccc(C)s2)c2ccc3ccc(C)nc3c2O)n1` (centres undefined), the GFP response vs DMSO in experiment [1] was 108% (inactive); in experiment [1] (setting [6]), 120%; in experiment [1] (setting [7]), 98.6%; in experiment [3], 114% (inactive). Moreover, the values for the GFP response relative to DMSO in experiment [2], in experiment [2] (setting [8]) and in experiment [2] (setting [9]) were 140% (inactive), 141% and 134%, respectively. Moreover, the GFP response, % of DMSO in experiment [4] is 94.9% (inactive); in experiment [5] it was 109% (inactive); in experiment [5] (setting [6]), 121%; in experiment [5] (setting [7]), 94.4%.

As for `O=C1c2cccc3c(N4CCCCC4)ccc(c23)C(=O)N1CCO`, the GFP response vs DMSO is 100% (inactive) in experiment [1], 94.9% in experiment [1] (setting [6]), 94.9% in experiment [1] (setting [7]) and 105% (inactive) in experiment [3]. The results for the GFP response relative to DMSO in experiment [2], in experiment [2] (setting [8]) and in experiment [2] (setting [9]) were 99.5% (inactive), 99.1% and 98.4%, respectively. The GFP response, % of DMSO was 103% (inactive) in experiment [4], 103% (inactive) in experiment [5], 101% in experiment [5] (setting [6]) and 96.8% in experiment [5] (setting [7]).

Turning to `CN1CCN(C(=O)CC2C(=O)NCCN2Cc2ccc(-c3ccccc3)cc2)CC1` (centres undefined), the GFP response vs DMSO is 96.2% (inactive) in experiment [1], 96.2% in experiment [1] (setting [6]), 98.5% in experiment [1] (setting [7]) and 97.5% (inactive) in experiment [3]. The GFP response relative to DMSO is 100% (inactive) in experiment [2], 102% in experiment [2] (setting [8]) and 99.5% in experiment [2] (setting [9]). The GFP response, % of DMSO in experiment [4] is 99.7% (inactive); in experiment [5] it was 97.8% (inactive); in experiment [5] (setting [6]), 100%; in experiment [5] (setting [7]) it was 99.1%.

Turning to `CCOc1ccc(C(=O)/C=C/c2ccc(SC)cc2)cc1`, the GFP response vs DMSO in experiment [1] is 98% (inactive); in experiment [1] (setting [6]), 100%; in experiment [1] (setting [7]), 96.8%; in experiment [3] it was 101% (inactive). For the same compound, the GFP response relative to DMSO is 102% (inactive) in experiment [2], 99.1% in experiment [2] (setting [8]) and 103% in experiment [2] (setting [9]). In addition, the GFP response, % of DMSO in experiment [4] is 102% (inactive); in experiment [5], 100% (inactive); in experiment [5] (setting [6]), 99.2%; in experiment [5] (setting [7]), 80.9%.

For `CCN(CC)CCCN(Cc1cc2cc3c(cc2[nH]c1=O)OCO3)C(=S)Nc1ccccc1`, the GFP response vs DMSO is 87.4% (inactive) in experiment [1], 74.2% in experiment [1] (setting [6]), 80.4% in experiment [1] (setting [7]) and 139% (inactive) in experiment [3]. The GFP response relative to DMSO in experiment [2] is 135% (inactive); in experiment [2] (setting [8]), 104%; in experiment [2] (setting [9]), 131%. For the same compound, the GFP response, % of DMSO was 133% (inactive) in experiment [4], 126% (inactive) in experiment [5], 103% in experiment [5] (setting [6]) and 120% in experiment [5] (setting [7]).

Take `COc1cccc(NC(=O)/C=C/c2ccc([N+](=O)[O-])cc2)c1`: the GFP response vs DMSO was 96% (inactive) in experiment [1], 97.6% in experiment [1] (setting [6]), 93.2% in experiment [1] (setting [7]) and 109% (inactive) in experiment [3]. Besides, the values for the GFP response relative to DMSO in experiment [2], in experiment [2] (setting [8]) and in experiment [2] (setting [9]) were 102% (inactive), 101% and 104%, respectively. The GFP response, % of DMSO is 95.7% (inactive) in experiment [4], 88.6% (inactive) in experiment [5], 90.2% in experiment [5] (setting [6]) and 88.2% in experiment [5] (setting [7]).

Turning to `Cc1cc(C)nc(/N=C(\N)N2CCCCCC2)n1`, the GFP response vs DMSO in experiment [1] is 99.3% (inactive); in experiment [1] (setting [6]) it was 100%; in experiment [1] (setting [7]), 100%; in experiment [3], 99.5% (inactive). The GFP response relative to DMSO in experiment [2] is 103% (inactive); in experiment [2] (setting [8]) it was 104%; in experiment [2] (setting [9]), 102%. The GFP response, % of DMSO in experiment [4] was 99.5% (inactive); in experiment [5], 101% (inactive); in experiment [5] (setting [6]), 100%; in experiment [5] (setting [7]), 100%.

As for `O=c1[nH]c2c(=O)[nH]cnc2nc1-c1ccccc1`, the GFP response vs DMSO is 103% (inactive) in experiment [1], 94.9% in experiment [1] (setting [6]), 96.3% in experiment [1] (setting [7]) and 101% (inactive) in experiment [3]. Moreover, the GFP response relative to DMSO in experiment [2] was 97% (inactive); in experiment [2] (setting [8]), 95.9%; in experiment [2] (setting [9]), 88.8%. Besides, the GFP response, % of DMSO in experiment [4] is 98.2% (inactive); in experiment [5], 97.3% (inactive); in experiment [5] (setting [6]), 86.6%; in experiment [5] (setting [7]), 89.5%.

The record behind these values is PubChem BioAssay.
